# Results taken from ChEMBL document CHEMBL3091366, “New 5-Aryl-1H-imidazoles display in vitro antitumor activity against apoptosis-resistant cancer models, including melanomas, through mitochondrial targeting” (J Med Chem, 2013).
# “And” between values parts separate entries of the source, which are not always exact repeats. Identical values can stand only once.
# Tests used:
# MCF7 = experiment: Cytotoxicity against apoptotic-sensitive human MCF7 cells assessed as growth inhibition after 72 hrs by MTT-based colorimetric assay; type: functional, cell-based
# Outline: (§1)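 MTT colorimetric assay, 72 h exposure to the fumarate salt. Read-out is reduction of MTT to formazan by living cells. IC50 is the concentration that reduces the whole cell population by 50%. Six replicates per condition. Where compounds were not tested on every line, apoptosis-sensitive lines were PC3, MCF-7, LoVo and B16F10, and apoptosis-resistant lines were U373, T98G, A549 and SK-MEL-28.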
# T98G = experiment: Cytotoxicity against apoptotic-resistant human T98G cells assessed as growth inhibition after 72 hrs by MTT-based colorimetric assay; type: functional, cell-based; outline: as §1
# A549 = experiment: Cytotoxicity against apoptotic-resistant human A549 cells assessed as growth inhibition after 72 hrs by MTT-based colorimetric assay; type: functional, cell-based; outline: as §1
# LoVo = experiment: Cytotoxicity against apoptotic-sensitive human LoVo cells assessed as growth inhibition after 72 hrs by MTT-based colorimetric assay; type: functional, cell-based; outline: as §1
# PC-3 = experiment: Cytotoxicity against apoptotic-sensitive human PC3 cells assessed as growth inhibition after 72 hrs by MTT-based colorimetric assay; type: functional, cell-based; outline: as §1
# SK-MEL-28 = experiment: Cytotoxicity against apoptotic-resistant human SK-MEL-28 cells assessed as growth inhibition after 72 hrs by MTT-based colorimetric assay; type: functional, cell-based; outline: as §1
# [1] = Cytotoxicity against apoptotic-resistant human U373 cells assessed as growth inhibition after 72 hrs by MTT-based colorimetric assay; type: functional, cell-based, U-373MG ATCC; outline: as §1
Compound,"IC50 (MCF7; Homo sapiens, MCF7, 72 h)","IC50 (T98G; Homo sapiens, T98G, 72 h)","IC50 (A549; Homo sapiens, A549, 72 h)","IC50 (LoVo; Homo sapiens, LoVo, 72 h)","IC50 (PC-3; Homo sapiens, PC-3, 72 h)","IC50 (SK-MEL-28; Homo sapiens, SK-MEL-28, 72 h)","IC50 ([1]; Homo sapiens, U373 MG, 72 h)",IC50 (MCF7; mcf7),IC50 (T98G; t98g),IC50 (A549; a549),IC50 (LoVo; lovo),IC50 (PC-3; pc-3),IC50 (SK-MEL-28; sk-mel-28),IC50 ([1]; u-373mg atcc)
C=CCCCCOc1cc2ccccc2cc1-c1cnc(OCCCCC=C)n1C,37 µM,40 µM,16 µM,25 µM,38 µM,59 µM,33 µM,,,,,,,
C=CCCCCOc1ccccc1-c1cnc(OC)n1C,98 µM,> 100 µM,80 µM,47 µM,86 µM,85 µM,> 100 µM,,,,,,,
C=CCCCCOc1ncc(-c2ccccc2OC)n1C,5 µM,5 µM,5 µM,4 µM,24 µM,13 µM,9 µM,,,,,,,
C=CCCCCOc1ccccc1-c1cnc(NC(=O)CCCC=C)n1C,22 µM,22 µM,8 µM,10 µM,11 µM,7 µM,7 µM,,,,,,,
C=CCCCCCOc1ncc(-c2ccccc2OCCCCC=C)n1C,63 µM,63 µM,62 µM,32 µM,70 µM,79 µM,76 µM,,,,,,,
Cn1c2cnc1NC(=O)CCCCCCCCCOc1ccccc1-2,61 µM,64 µM,43 µM,33 µM,61 µM,59 µM,38 µM,,,,,,,
Cn1c(-c2ccccc2O)cnc1S(=O)(=O)c1ccccc1,> 100 µM,> 100 µM,> 100 µM,56 µM,> 100 µM,> 100 µM,> 100 µM,,,,,,,
Cn1c2cnc1OCCCCCCCCCCCOc1ccccc1-2,41 µM,56 µM,36 µM,32 µM,36 µM,47 µM,48 µM,,,,,,,
C=CCCCCOc1ccc(C)cc1-c1cnc(OCCC=C)n1C,53 µM,94 µM,59 µM,41 µM,59 µM,83 µM,33 µM,,,,,,,
Cn1c2cnc1OCCCCCCCCCCOc1cc3ccccc3cc1-2,24 µM,22 µM,20 µM,28 µM,25 µM,33 µM,29 µM,,,,,,,
COc1ccccc1-c1cnc(OC)n1C,> 100 µM,> 100 µM,> 100 µM,73 µM,> 100 µM,> 100 µM,> 100 µM,,,,,,,
Cn1c2cnc1OCCCCCCCCCCOc1ccccc1-2,24 µM,41 µM,48 µM,33 µM,31 µM,31 µM,31 µM,,,,,,,
C=CCCOc1ncc(-c2ccccc2OC)n1C,27 µM,39 µM,22 µM,24 µM,25 µM,21 µM,16 µM,,,,,,,
C=CCCCCOc1cc2ccccc2cc1-c1cnc(OCCC=C)n1C,25 µM,32 µM,21 µM,25 µM,14 µM,25 µM,27 µM,,,,,,,
C=CCCCCOc1ccc(F)cc1-c1cnc(OCCC=C)n1C,43 µM,87 µM,61 µM,38 µM,52 µM,82 µM,73 µM,,,,,,,
COc1ccc2c(c1)-c1cnc(n1C)OCCCCCCCCO2,32 µM,68 µM,40 µM,34 µM,40 µM,57 µM,63 µM,,,,,,,
"Cn1c2cnc1OCCCCCCCCOc1ccccc1-2 (single isomer, unassigned; atropisomer)",,,,,,,,44 µM and 43 µM,75 µM and 92 µM,59 µM and 54 µM,37 µM and 63 µM,49 µM and 57 µM,64 µM and 66 µM,71 µM
C=CCCCCOc1ccc(OC)cc1-c1cnc(OCCC=C)n1C,37 µM,74 µM,43 µM,33 µM,43 µM,62 µM,67 µM,,,,,,,
